Screens deposited in PubChem BioAssay by Sanford-Burnham Center for Chemical Genomics.
Rows were chosen to be rich in hits. Some 2.3% of all compounds tested hit in one or more screens of this group.
Diaphorase act: activates diaphorase or chemically reduces, flagging diaphorase assay artifacts; Diaphorase/resazurin coupled assay, resorufin fluorescence, 16 min; hits give high values; 1 = vehicle wells, 0 = NADH-free wells; activation factor at 20 µM; 0.005% of 190,000 active; AID 1229;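 active means diaphorase activity raised at least twofold by the compound at 20 µM; inactive means activation factor below 2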
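Assay system: bacterial diaphorase enzyme (C. kluyveri) / Input: enzyme 0.07 U/mL final / Medium: 50 mM HEPES pH 7.4 with 4.542 mM MgCl2, 0.005% Tween 20 / Doses: single compound dose of 20 µM, 1% DMSO final / Incubation: 16 min enzyme reaction, ambient temperature / Signal: fluorescence, excitation 544 nm and emission 590 nm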
G6PDH CS: inhibits Leuconostoc G6PDH, flagging false hits in G6PDH-based assays; AID 1020; 0.12% of 200,000 active; inhibition, % at 5 µM; Purified L. mesenteroides G6PDH, diaphorase/resazurin coupled fluorescence, 45 min; in the data active means inhibition above about 50%
FLuc inhib CS: inhibits firefly luciferase, flagging false hits in luciferase inhibition screens; inhibition, % at 10 µM; ATPLite firefly luciferase biochemical luminescence, 10 min; AID 1006; P08659; 1.5% of 200,000 active;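 active means inhibition above about 50% when tested at 10 µM, limit read from the data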
Target sequence (P08659 whole entry, looked up): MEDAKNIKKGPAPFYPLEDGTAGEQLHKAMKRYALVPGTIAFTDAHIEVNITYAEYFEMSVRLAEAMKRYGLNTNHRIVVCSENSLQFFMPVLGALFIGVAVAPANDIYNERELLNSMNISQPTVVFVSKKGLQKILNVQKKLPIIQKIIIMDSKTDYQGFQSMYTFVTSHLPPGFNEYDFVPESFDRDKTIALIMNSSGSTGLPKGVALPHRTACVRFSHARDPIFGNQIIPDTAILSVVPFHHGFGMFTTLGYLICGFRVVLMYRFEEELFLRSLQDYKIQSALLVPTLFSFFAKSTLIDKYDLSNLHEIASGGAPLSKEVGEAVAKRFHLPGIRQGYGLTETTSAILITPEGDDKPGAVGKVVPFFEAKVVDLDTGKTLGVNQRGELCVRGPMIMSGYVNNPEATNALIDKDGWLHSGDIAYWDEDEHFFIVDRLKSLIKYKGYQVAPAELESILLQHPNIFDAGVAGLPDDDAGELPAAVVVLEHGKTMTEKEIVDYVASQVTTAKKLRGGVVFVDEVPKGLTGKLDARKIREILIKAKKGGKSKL
Diaph inh CS: counter-screen for diaphorase-based assays: diaphorase inhibitors and chemical oxidizers; diaphorase resazurin-to-resorufin fluorescence, NADH, 16 min; bacterial (C. kluyveri) enzyme, not human; inhibition, % at 20 µM; 0.69% of 190,000 active; AID 1217;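 active means primary screen inhibition at 20 µM above a set limit, cut at about 50% in these data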
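Test system: Clostridium kluyveri diaphorase enzyme / Quantity: diaphorase at 0.14 U/mL in enzyme working solution / Incubation: 16-min room-temperature incubation before reading / Benchmarks: NADH-free wells as positive control, DMSO-only neutral wells / Signal: resorufin fluorescence 544/590 nm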
FLuc stim CS: affects firefly luciferase, flagging false hits in luciferase stimulation screens; P08659; ATPlite luciferase biochemical, luminescence, 10 min; 0 = ATP-free wells, 1 = DMSO control; activation factor at 10 µM; 200,000 tested, under 10 active; AID 1027;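 active means luciferase activation factor, scaled between plate controls, of at least 2 with compound at 10 µM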
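Assay system: Luciferase/luciferin reagent mix; Medium: PBS as buffer for the ATP substrate; Dosing: test compounds dosed from 2 mM stocks in 100% DMSO; Times: 10 min, room temperature; Signal: luminescence from luciferase reaction; Read-out: luciferase activation; Controls: No-ATP low control, compound-free enzyme-plus-ATP high control.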
Of the large screens only hits and unclear results are named; the others gave an inactive call.

C#Cc1ccc([C@@H]2C=C(C(=O)OCC=C)O[C@H](OCCCCO)C2)cc1	none
CC1(C)Cc2c(sc(NC(=S)NC(=O)c3ccccc3)c2C(=O)O)CO1	Diaph inh CS 78
Cc1cc(C(=O)N/N=C2\CC(=O)CC(C)(C)C2)c(C)n1-c1ccccc1	none
COc1ccccc1OCC(=O)NCCSCc1cccc(Cl)c1	none
COCCNC(=O)C1=NOC(Cn2cc(C#N)c(=O)n(C)c2=O)C1 (configuration not stated)	none
COC(=O)Cc1ccc2sc(-c3ccccc3)nc2c1	FLuc inhib CS 83
COc1ccc(C=C2C(=O)c3ccccc3C2=O)cc1O	FLuc inhib CS 62
COc1ccc(S(=O)(=O)N(C)CC(=O)Nc2ccc(C)cc2)cc1OC	Diaph inh CS 65
Cc1cc(C)n2ncc(C(=O)O)c2n1	none
CCc1ccc(-n2c(C)cc(/C=N/NC(=O)c3ccncc3)c2C)cc1	Diaph inh CS 83.8
CCN1CC(CN(C)Cc2cn(-c3ccc(C)cc3)nc2-c2cccc(C)c2)CC1=O (configuration not stated)	none
CCOc1ccc(/C=N/NC(=O)c2cc(-c3ccco3)nc3ccccc23)cc1	FLuc inhib CS 53
COc1cc(SC)ccc1C(=O)Nc1ccc(C)cc1	FLuc inhib CS 54
O=C(NCc1ccccc1)c1ccc2c(c1)OCCO2	none
CC(C)(C)C(=O)NC(=S)Nc1sc2c(c1C(N)=O)CCC2	Diaph inh CS 50
CCOC(=O)c1c(NCC2CCCO2)c2ccccc2[nH]c1=O (configuration not stated)	none
O/N=C1\CC/C(=N\O)c2nn(-c3ccccc3Cl)nc21	none
O=C(/C=C/c1cccc(F)c1)N1CCc2ccccc21	FLuc inhib CS 62
Cc1cccc(/C=C\c2nc3ccccc3c(=O)[nH]2)c1	FLuc inhib CS 73
CSc1nc(-c2ccccc2)nc(NC(=O)c2ccccc2)c1C(C)=O	none
CCN(CC)S(=O)(=O)c1cccc(C(=O)OCC(=O)c2ccc3c(c2)OCCO3)c1	FLuc inhib CS 87.0
O=C(/C=C/c1ccc(F)cc1)N1CCCN(C(=O)/C=C/c2ccc(F)cc2)CC1	none
O=C(N/N=C/c1ccccn1)c1cccc([N+](=O)[O-])c1	none
CSc1nc(-c2ccccc2)[nH]c(=S)c1C(C)=O	Diaph inh CS 73
Cc1ccccc1NC(=O)C(C)O/N=C/c1cccc([N+](=O)[O-])c1 (configuration not stated)	none
Cc1ccc(-c2c3c([nH]c(=S)c2C#N)CCCC3)o1	Diaph inh CS 51
O=C1CCCC2=C1C(c1ccco1)Nc1ccc(C(=O)c3ccccc3)cc1N2 (configuration not stated)	Diaph inh CS 68
Cc1ccc2c(c1)CCCN2C(=O)c1cc2ccccc2oc1=O	none
O=C(C1=C[C@H](C2CC2)C[C@H](OCc2ccc(CO)cc2)O1)N1CCOCC1	none
c1ccc(CNc2ncnc3c2cnn3-c2ccccc2)cc1	none
O=C(O)CCCCCN=Cc1c(O)c2ccccc2oc1=O	none
O=S(Cc1ccccc1)CC(O)(c1ccccc1)c1ccccc1 (configuration not stated)	none
N#Cc1c(-c2ccncc2)c2c([nH]c1=S)CCCC2	none
COc1ccccc1C(=O)NNC(=O)c1ccccc1[N+](=O)[O-]	none
O=C(c1ccccn1)N1CCN(S(=O)(=O)c2ccccc2)CC1	none
COc1ccc(C(=O)/C=C2\Sc3ccccc3N2C)cc1	FLuc inhib CS 71
COc1ccc(C(=O)c2coc(-c3ccccc3C(=O)O)c2C(=O)O)cc1	none
NS(=O)(=O)c1ccc(CNC(=O)c2csc3c2CCCC3)cc1	Diaph inh CS 85
CN(C)c1ccc(S(=O)(=O)NCC(=O)OCC(=O)Nc2cc(Cl)cc(Cl)c2)cc1[N+](=O)[O-]	none
CC(/C=N/NC(=O)c1ccc(Br)cc1)=C\c1ccccc1	none
Cn1c(/N=C/c2cccs2)nc2ccccc21	FLuc inhib CS 74
Cc1cc(N2CCN(C(=O)c3ccco3)CC2)n2nc(C)nc2n1	none
Cc1c(C(=O)O)c(C(=O)O)nc2ccc(N3CCOCC3)cc12	Diaph inh CS 55
Cc1cc(N2CCCC2)ccc1/C=N/n1cnnc1	none
Cc1[nH][nH]c(=O)c1C=NCc1ccc(Cl)cc1	none
Cc1cc(/C=N/NC(=O)C(O)(c2ccccc2)c2ccccc2)c(C)n1-c1ccccc1	none
CCOC(=O)c1c(C)oc2c1c(C=NCC1CCCO1)c(O)c1ccccc12 (configuration not stated)	G6PDH CS 50.1, Diaph inh CS 74.7
NC(=O)c1ccsc1NC(=O)c1ccc(N2CCCC2=O)cc1	FLuc inhib CS 93.1
Cc1ccc(-c2nc3ccccc3n2C)o1	FLuc inhib CS 67.5
O=C(COC(=O)c1cccc(S(=O)(=O)NCc2ccccc2)c1)c1ccc2c(c1)OCCO2	FLuc inhib CS 53.5
c1ccc2c(-c3[nH]ncc3CNCCCn3ncc4ccccc43)cccc2c1	none
CCn1c(Sc2ccc([N+](=O)[O-])cn2)nnc1-c1ccco1	none
Cc1[nH]n(-c2ccccc2)c(=O)c1/C=N/Nc1nncc(-c2ccccc2)n1	FLuc inhib CS 85
COc1cc(C=C2C(=O)c3ccccc3C2=O)cc(OC)c1OC	none
Clc1ccc(-c2cn3c(n2)-c2ccccc2C3)cc1Cl	FLuc inhib CS 66
Cc1c(C(=O)NCC2CCCO2)oc2ccc3c(c12)C(=O)CC(C)(C)O3 (configuration not stated)	FLuc inhib CS 67.0
CCOC(=O)C1(Cc2ccccc2C)CCCN(Cc2cc(OC)c(O)c(OC)c2)C1 (configuration not stated)	G6PDH CS 59
CCOC(=O)c1nn(-c2ccc3c(c2)CCN3C(C)=O)cc1O	FLuc inhib CS 61
COC(=O)c1ccc(-c2ccc(/C=N/NC(=O)CC3(C)OCCCO3)o2)cc1	none (no result: Diaphorase act, Diaph inh CS)
Cc1ccc(N/C=C/C(=O)c2ccc(C)cc2)cc1	FLuc inhib CS 51
Cc1occc1C(=O)NNC(=O)Nc1ccc([N+](=O)[O-])cc1	none
O=C(c1cnn(-c2ccccc2)c1)c1ccccc1O	none
CCCn1ncc([C@@H]2C[C@H]3CN(Cc4cccc(Cl)c4)C(=O)[C@]34CCCN24)c1C	Diaph inh CS 59.5
COc1ccc(/C=C/c2nc3ccccc3n2C)cc1	FLuc inhib CS 97
CCC(C)Sc1cc(C)c(C#N)c2nc3ccccc3n12 (configuration not stated)	Diaph inh CS 51.7
O=C(/C=C/c1ccco1)Nc1ccc2c(c1)OCCO2	FLuc inhib CS 88.7
CC(C)c1ccc(/C=C/C2=NNC(=O)CC2)cc1	none
COc1ccc(/C=N/Nc2nccnc2Cl)cc1	FLuc inhib CS 70
CN1CCN(S(=O)(=O)c2ccc(NC(=S)NC(=O)C(C)(C)C)cc2)CC1	none
COc1cc(SC)ccc1C(=O)Nc1ncc(Cl)cc1Cl	none
Brc1ccc(Cn2c(-c3ccc(Br)o3)nc3ccccc32)o1	none
Cc1cc(/C=N/NC(=O)COc2cccc3cccnc23)c(C)n1-c1ccc(O)cc1	FLuc inhib CS 57.2
O=C(COC(=O)c1ccc[n+]([O-])c1)Nc1c(Br)cc([N+](=O)[O-])cc1Br	none
